Each block holds one molecule with its values, some of them ahead of it. Where a SMILES comes first, the peptide text is derived from it. The star is where a group is joined. X1 = COc1cccc2c1C(=O)c1c(O)c3c(c(O)c1C2=O)C[C@@](O)(/C(C)=N/OCC(=O)*)C[C@@H]3O[C@H]1C[C@H](N)[C@H](O)[C@H](C)O1
Tests used:
[1] = Cytostatic activity against human M24 cells preincubated for 24 hrs under serum free condition followed by compound washout and further incubation for 48 hrs in presence of serum by MTT assay; type: functional, cell-based
Method in brief: (§1)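 Cells were grown at 37 °C in 5% CO2 in medium with 10% heat-inactivated FBS (20% for OVCAR-3) plus penicillin/streptomycin. The medium was RPMI-1640 for most lines, DMEM for U-87 MG and MRC-5, and IMDM for PE/CA-PJ lines. Seeding was 3×10^3–10×10^3 cells per well. Cells had 24 h compound exposure, a wash, and 48 h further culture. Read-out was MTT, normalized to untreated cells and fitted by nonlinear regression for IC50.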

[2] = Toxicity in SCID mouse xenografted with human HT-29 cells assessed as animal death at 1 mg/kg, ip administered once a week (on days 13 and 20) starting from 13 days post inoculation measured upto 23 days post inoculation; type: organism-based; conditions: in vivo
OVCAR-3 = assay: Cytostatic activity against human OVCAR3 cells preincubated for 24 hrs under serum free condition followed by compound washout and further incubation for 48 hrs in presence of serum by MTT assay; type: functional, cell-based; method in brief: as §1
A2058 = assay: Cytostatic activity against human A2058 cells preincubated for 24 hrs under serum free condition followed by compound washout and further incubation for 48 hrs in presence of serum by MTT assay; type: functional, cell-based; method in brief: as §1
[3] = Cytostatic activity against human PECAPJ41 cells preincubated for 24 hrs under serum free condition followed by compound washout and further incubation for 48 hrs in presence of serum by MTT assay; type: functional, cell-based; method in brief: as §1
A549 = assay: Cytostatic activity against human A549 cells preincubated for 24 hrs under serum free condition followed by compound washout and further incubation for 48 hrs in presence of serum by MTT assay; type: functional, cell-based; method in brief: as §1
MCF7 = assay: Cytostatic activity against human MCF7 cells preincubated for 24 hrs under serum free condition followed by compound washout and further incubation for 48 hrs in presence of serum by MTT assay; type: functional, cell-based; method in brief: as §1
[4] = Drug uptake in nucleus of human HT-29 cells assessed as increase in fluorescence at 50 uM after 90 mins by fluorescence based confocal microscopic analysis; type: ADME, subcellular; conditions: ht-29, 1.5 h
Method in brief: (§2)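 HT-29 cells were incubated with 50 µM compound in RPMI for 90 min. Imaging was by confocal microscopy, with Dau detected at 550–600 nm emission.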

HCT-116 = assay: Cytostatic activity against human HCT116 cells preincubated for 24 hrs under serum free condition followed by compound washout and further incubation for 48 hrs in presence of serum by MTT assay; type: functional, cell-based; method in brief: as §1
[5] = Toxicity in SCID mouse xenografted with human HT-29 cells assessed as body weight loss at 1 mg/kg, ip administered once a week (on day 13 and 20) starting from 13 days post inoculation measured upto 23 days post inoculation; type: organism-based; conditions: in vivo
B16 = assay: Cytostatic activity against mouse B16 cells preincubated for 24 hrs under serum free condition followed by compound washout and further incubation for 48 hrs in presence of serum by MTT assay; type: functional, cell-based; method in brief: as §1
U-87 MG = assay: Cytostatic activity against human U87 cells preincubated for 24 hrs under serum free condition followed by compound washout and further incubation for 48 hrs in presence of serum by MTT assay; type: functional, cell-based, U-87MG ATCC; method in brief: as §1
HT-29 [6] = assay: Antitumor activity against human HT-29 cells xenografted in SCID mouse assessed as decrease in number of Ki-67 positive cells measured as proliferation index at 1 mg/kg, ip administered once a week (on days 13 and 20) starting from 13 days post inoculation measured at day 23 post inoculation by KI-67-staining based light microscopic analysis (reference value: 100%); type: functional; parameters: scale not given: the % may be the effect or the level left
Method in brief: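 Tumours from the SCID HT-29 orthotopic study were formalin-fixed and paraffin-embedded, cut at 2 µm, and given citrate pH 6 retrieval at 98 °C for 40 min. They were stained with anti-human Ki-67 (1:40, 1 h RT), then a biotinylated link, HRP polymer and AEC. Ki-67+ cells were counted in 5 fields per tumour at 40× magnification. The proliferation index is the % positive cells.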

[7] = Cytostatic activity against human WM983B cells preincubated for 24 hrs under serum free condition followed by compound washout and further incubation for 48 hrs in presence of serum by MTT assay; type: functional, cell-based; method in brief: as §1
PANC-1 = assay: Cytostatic activity against human PANC1 cells preincubated for 24 hrs under serum free condition followed by compound washout and further incubation for 48 hrs in presence of serum by MTT assay; type: functional, cell-based; method in brief: as §1
HT-29 [8] = assay: Antitumor activity against human HT-29 cells xenografted in SCID mouse assessed as tumor growth inhibition by measuring decrease in tumor growth at 1 mg/kg, ip administered once per week for 2 times starting from 13 days post inoculation measured at day 23 post inoculation; conditions: HT-29, ip
HepG2 = assay: Cytostatic activity against human HepG2 cells preincubated for 24 hrs under serum free condition followed by compound washout and further incubation for 48 hrs in presence of serum by MTT assay; type: functional, cell-based; method in brief: as §1
WiDr = assay: Cytostatic activity against human WiDr cells preincubated for 24 hrs under serum free condition followed by compound washout and further incubation for 48 hrs in presence of serum by MTT assay; type: functional, cell-based; method in brief: as §1
4T1 = assay: Cytostatic activity against mouse 4T1 cells preincubated for 24 hrs under serum free condition followed by compound washout and further incubation for 48 hrs in presence of serum by MTT assay; type: functional, cell-based; method in brief: as §1
[9] = Cytostatic activity against human PE/CA-PJ15 cells preincubated for 24 hrs under serum free condition followed by compound washout and further incubation for 48 hrs in presence of serum by MTT assay; type: functional, cell-based; method in brief: as §1
DU-145 = assay: Cytostatic activity against human DU145 cells preincubated for 24 hrs under serum free condition followed by compound washout and further incubation for 48 hrs in presence of serum by MTT assay; type: functional, cell-based; method in brief: as §1
HT-29 [10] = assay: Cytostatic activity against human HT-29 cells preincubated for 24 hrs under serum free condition followed by compound washout and further incubation for 48 hrs in presence of serum by MTT assay; type: functional, cell-based
Method in brief: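 HT-29 cells were exposed to the compound for 24 h, washed, and kept a further 48 h. Viability was read by MTT. Absorbances were normalized to untreated controls and fitted by nonlinear regression to dose-response curves to give IC50.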

MRC5 = assay: Cytostatic activity against human MRC5 cells preincubated for 24 hrs under serum free condition followed by compound washout and further incubation for 48 hrs in presence of serum by MTT assay; type: ADME, cell-based; method in brief: as §1
PC-3 = assay: Cytostatic activity against human PC3 cells preincubated for 24 hrs under serum free condition followed by compound washout and further incubation for 48 hrs in presence of serum by MTT assay; type: functional, cell-based; method in brief: as §1
NCI-H1650 = assay: Cytostatic activity against human NCI-H1650 cells preincubated for 24 hrs under serum free condition followed by compound washout and further incubation for 48 hrs in presence of serum by MTT assay; type: functional, cell-based; method in brief: as §1
MDA-MB-231 = assay: Cytostatic activity against human MDA-MB-231 cells preincubated for 24 hrs under serum free condition followed by compound washout and further incubation for 48 hrs in presence of serum by MTT assay; type: functional, cell-based; method in brief: as §1
NCI-H1975 = assay: Cytostatic activity against human NCI-H1975 cells preincubated for 24 hrs under serum free condition followed by compound washout and further incubation for 48 hrs in presence of serum by MTT assay; type: functional, cell-based; method in brief: as §1
CT26.WT = assay: Cytostatic activity against mouse CT26.WT cells preincubated for 24 hrs under serum free condition followed by compound washout and further incubation for 48 hrs in presence of serum by MTT assay; type: functional, cell-based; method in brief: as §1
HT-29 [11] = assay: Antitumor activity against human HT-29 cells xenografted in SCID mouse assessed as tumor growth inhibition by measuring decrease in tumor weight at 1 mg/kg, ip administered once a week (on day 13 and 20) starting from 13 days post inoculation measured at day 23 post inoculation relative to control; type: functional; conditions: HT-29, ip
[12] = Drug uptake in human HT-29 cells at 50 uM after 90 mins by fluorescence based confocal microscopic analysis; type: ADME, cell-based; conditions: ht-29, 1.5 h; method in brief: as §2
[13] = Stability in serum free medium at 30 uM incubated for 3 hrs by LC/MS analysis
Method in brief: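 Conjugates (30 μM) were incubated at 37 °C in serum-free medium. Samples were taken at 0 and 3 h, quenched with acetic acid, lyophilised, desalted on C18 spin columns and analysed by LC-MS.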

[14] = Stability in 2.5% fetal bovine serum containing medium assessed as drug decomposition measured as Dau=Aoa-LR-OH and H-RYVHLPYAT-NH2 metabolite formation with loss of sugar content at 30 uM measured after 24 hrs by LC/MS analysis; type: ADME, cell-free, Bos taurus; conditions: cattle
Method in brief: (§3)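 Conjugates (30 μM) were incubated at 37 °C in medium containing 2.5% FBS. Samples were taken at 0, 3, 6 and 24 h, quenched with acetic acid, lyophilised, desalted on C18 spin columns and analysed by LC-MS. Cleavage products were identified by mass.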

[15] = Drug uptake in human HT-29 cells at 100 uM incubated for 3 hrs by flow cytometry; type: ADME, cell-based; conditions: ht-29, 3 h
Method in brief: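 HT-29 cells were exposed to 100 µM conjugate for 3 h. Flow cytometry recorded the percentage of Dau-positive cells and the mean fluorescence intensity, in duplicate.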

[16] = Retention time of the compound using 0.1% TFA in water and 0.1% TFA in acetonitrile-water (80:20 v/v) as eluents by RP-HPLC analysis; type: physicochemical
Method in brief: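 Analytical RP-HPLC. Eluent A was 0.1% TFA in water and eluent B was 0.1% TFA in acetonitrile-water (80:20, v/v). Gradient: 0% B held to 5 min, then to 90% B at 50 min. Flow 1 mL/min, detection at 220 nm. The column was a Phenomenex Aeris Peptide XB-C18 (250×4.6 mm, 3.6 μm) or a Nucleosil C18 (5 μm, 100 Å, 250×4.6 mm), depending on the conjugate series.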

[17] = Aqueous solubility of compound in water; type: physicochemical; conditions: buffer
[18] = Drug uptake in cytoplasm of living human HT-29 cells at 50 uM after 90 mins by fluorescence based confocal microscopic analysis; type: ADME, subcellular; conditions: ht-29, 1.5 h; method in brief: as §2
[19] = Stability in 2.5% fetal bovine serum containing medium at 30 uM measured after 24 hrs by LC/MS analysis; type: ADME, cell-free, Bos taurus; conditions: cattle; method in brief: as §3
[20] = Drug uptake in human HT-29 cells assessed as increase in fluorescence intensity at 25 uM incubated for 3 hrs by flow cytometry; type: ADME, cell-based; conditions: ht-29, 3 h
[21] = Drug uptake in nucleus of dead human HT-29 cells at 50 uM after 90 mins by fluorescence based confocal microscopic analysis; type: ADME, subcellular; conditions: ht-29, 1.5 h; method in brief: as §2

SMILES: COc1cccc2c1C(=O)c1c(O)c3c(c(O)c1C2=O)C[C@@](O)(C(C)=O)C[C@@H]3O[C@H]1C[C@H](N)[C@H](O)[C@H](C)O1 [DAUNORUBICIN]
IC50 [1]: 93.6 nM
Activity [2]: Toxic
IC50 (OVCAR-3): 473 nM
IC50 (A2058): 33.3 nM
IC50 [3]: 25.8 nM
IC50 (A549): 68.2 nM
IC50 (MCF7): 286 nM
Drug uptake [4]: Active
IC50 (HCT-116): 127 nM
Activity [5]: Toxic
IC50 (B16): 8.9 nM
IC50 (U-87 MG): 27.9 nM
Activity (HT-29 [6]): 94%
IC50 [7]: 44.3 nM
IC50 (PANC-1): 467 nM
inhibition in vivo at 1 mg/kg (HT-29 [8]): 30%
IC50 (HepG2): 21.3 nM
IC50 (WiDr): 240 nM
IC50 (4T1): 40.8 nM
IC50 [9]: 26.7 nM
IC50 (DU-145): 24.5 nM
IC50 (HT-29 [10]): 203 nM
IC50 (MRC5): 255 nM
IC50 (PC-3): 26 nM
IC50 (NCI-H1650): 47.5 nM
IC50 (MDA-MB-231): 52.9 nM
IC50 (NCI-H1975): 13.3 nM
IC50 (CT26.WT): 126 nM
inhibition in vivo at 1 mg/kg (HT-29 [11]): 84%

Drug uptake [12]: Not Active
Stability [14]: Unstable
Drug uptake [15]: Not Active
IC50 (HT-29 [10]): > 50000 nM
Retention time [16]: 31.2 to 31.3 min
SMILES: COc1cccc2c1C(=O)c1c(O)c3c(c(O)c1C2=O)C[C@@](O)(/C(C)=N/OCC(=O)N[C@@H](CC(C)C)C(=O)N[C@@H](CCCNC(=N)N)C(=O)N[C@@H](CCCNC(=N)N)C(=O)N[C@@H](Cc1ccc(O)cc1)C(=O)N[C@H](C(=O)N[C@@H](Cc1cnc[nH]1)C(=O)N[C@@H](CC(C)C)C(=O)N1CCC[C@H]1C(=O)N[C@@H](Cc1ccc(O)cc1)C(=O)N[C@@H](C)C(=O)N[C@H](C(N)=O)[C@@H](C)O)C(C)C)C[C@@H]3O[C@H]1C[C@H](N)[C@H](O)[C@H](C)O1 (X1-LRRYVHLPYAT-NH2)
Stability [13]: Stable

solubility [17]: Soluble
Drug uptake [18]: Active
IC50 (HT-29 [10]): 24800 nM
Stability [19]: Stable
Drug uptake [20]: Active
Drug uptake [21]: Active
Retention_time [16]: 28.9 min
SMILES: COc1cccc2c1C(=O)c1c(O)c3c(c(O)c1C2=O)C[C@@](O)(/C(C)=N/OCC(=O)N[C@@H](CC(C)C)C(=O)N[C@@H](CCCNC(=N)N)C(=O)N[C@@H](CCCNC(=N)N)C(=O)N[C@@H](Cc1ccc(O)cc1)C(=O)N[C@H](C(=O)N[C@@H](Cc1cnc[nH]1)C(=O)N[C@@H](CC(C)C)C(=O)N[C@@H](CO)C(=O)N[C@@H](Cc1ccc(O)cc1)C(=O)N[C@@H](C)C(=O)N[C@H](C(N)=O)[C@@H](C)O)C(C)C)C[C@@H]3O[C@H]1C[C@H](N)[C@H](O)[C@H](C)O1 (X1-LRRYVHLSYAT-NH2)
Stability [13]: Stable

Source: ChEMBL document CHEMBL4350976, “Sequence modification of heptapeptide selected by phage display as homing device for HT-29 colon cancer cells to improve the anti-tumour activity of drug delivery systems” (Eur J Med Chem, 2019)
